Measured values of several laboratories.
Target: Megakaryocyte-associated tyrosine-protein kinase (MATK, Homo sapiens, UniProt P42679)
Residues used in one study (P42679 1-507): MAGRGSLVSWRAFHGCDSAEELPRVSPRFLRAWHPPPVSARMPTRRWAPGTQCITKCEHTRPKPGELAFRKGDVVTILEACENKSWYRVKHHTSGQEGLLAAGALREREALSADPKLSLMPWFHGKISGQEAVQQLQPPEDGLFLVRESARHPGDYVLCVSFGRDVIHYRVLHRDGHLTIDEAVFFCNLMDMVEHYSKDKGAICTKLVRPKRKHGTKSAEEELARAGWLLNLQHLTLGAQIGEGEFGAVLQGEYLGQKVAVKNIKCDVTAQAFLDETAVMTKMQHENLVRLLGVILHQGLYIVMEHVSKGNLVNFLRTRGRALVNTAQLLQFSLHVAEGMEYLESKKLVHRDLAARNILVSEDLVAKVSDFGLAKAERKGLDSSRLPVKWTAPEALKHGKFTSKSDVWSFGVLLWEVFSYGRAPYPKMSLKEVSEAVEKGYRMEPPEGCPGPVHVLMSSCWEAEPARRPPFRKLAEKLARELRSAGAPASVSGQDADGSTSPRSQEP

CC(C)(C)c1cc(C=C(C#N)C#N)cc(Br)c1O  remaining activity (enzyme activity, inhibitor; 0.5 µM): 102%
COc1ncccc1-c1cnn2ccc(N3CCN(C(=O)OC(C)C)CC3)nc12  remaining binding (binding, competition with immobilised ligand; 1 µM): 46%
Cc1nn(C)cc1-c1nc2c(N3CCN(Cc4ccc(Cl)cc4)CC3)c(Cl)cnc2[nH]1  remaining binding (binding, competition with immobilised ligand; 1 µM): 82%
O=c1[nH]c2ccccc2n1C1CCN(Cc2ccc(-c3[nH]c4cc5ncnc5cc4nc3-c3ccccc3)cc2)CC1  remaining signal (cell-free assay; 0.5 µM): 102%
COc1cc(Nc2ncc(F)c(Nc3ccc4c(n3)NC(=O)C(C)(C)O4)n2)cc(OC)c1OC  inhibition (binding, competition with immobilised ligand; 10 µM): 70%
Cn1cc(-c2cccc(N3CCc4c(sc5c4CC(C)(C)C5)C3=O)c2CO)cc(Nc2ccncn2)c1=O  inhibition (enzyme activity, inhibitor; 1 µM): 4%
Nc1ncc(-c2nc(N3CCOCC3)nc(N3CCOCC3)n2)c(C(F)F)n1  remaining binding (binding, competition with immobilised ligand; 10 µM): 100%
Cn1cc(-c2cc(F)cc(N3CCn4c(cc5c4CCCC5)C3=O)c2CO)cc(Nc2ccc(N3CCN(C4COC4)CC3)cn2)c1=O  inhibition (enzyme activity, inhibitor; 0.1 µM): 9%
Cn1cncc1[C@](O)(COc1ccc(C#N)cc1-c1ccc(OC(F)(F)F)cc1)c1ccc(C#N)cc1  remaining binding (cell-free assay, competition with immobilised ligand; 1 µM): 98%
